Screens deposited in PubChem by several laboratories.
Hep lipid drop: modulators of hepatic lipid droplet formation; 0.4% of 240,000 active; inhibition, % at 6.5 µM; AML12 mouse hepatocytes, oleate lipid droplets, BODIPY imaging;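 active = lipid droplet intensity inhibited by at least 50%, with more than 500 cells counted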
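Material – AML12 mouse liver cells · Also added – oleate loading, 100 µM · Compound dosing – 6.5 µM single-point dosing · Times – overnight treatment with compound plus oleate · Measured by – fluorescence imaging, 20x objective, two fields per well · Read-out – percent inhibition of filter-corrected integrated lipid droplet intensity per well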
Tb MetRS inh: Trypanosoma brucei MetRS inhibition; purified T. brucei MetRS, ATP depletion, Kinase-Glo luminescence; inhibition, % at 11.9 µM; 0.4% of 360,000 active; AID 624268;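 active = inhibition above a per-plate cutoff of the control wells' mean inhibition plus 3 SD, cut at about 5.5% in these data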;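 note: 0% = DMSO wells median and 100% = median of wells with control inhibitor compound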
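Dosing: 11.9 µM single point; system: parasite MetRS enzyme; technique: luminescence of leftover ATP; times: 15 min enzyme-compound preincubation, 2 h reaction, 10 min detection, 25 °C; replicates: each compound tested once; read-out basis: percent inhibition relative to median high and low control wells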
HCV core dimer: blocks dimerization of HCV core protein; 0.33% of 300,000 active; inhibition, % at 5 µM; TR-FRET GST/Flag-core106 dimerization, 1536-well;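 active = inhibition above the mean of all tested compounds plus 3 SD, set per screening campaign, cut at about 45% in these data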
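Assay system: tagged HCV core106 pair (GST and Flag); medium: KF-containing HEPES buffer, pH 7.45, DTT, CHAPS, BSA; also added: Eu donor and XL665 acceptor anti-tag antibodies; dosing: 5 µM single dose; timing: compound-protein-antibody incubation 4 h at 22.5 °C; signal: TR-FRET 671 and 617 nm emission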
HCV NS3 hel inh: inhibitors of Hepatitis C virus NS3 helicase; NS3 helicase DNA unwinding, Cy5 molecular beacon fluorescence; inhibition, % at 10.9 µM; 0.56% of 290,000 active;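 active = inhibition above the mean of all tested compounds plus 3 SD, set per campaign, cut at about 35% in these data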;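 note: 0% = DMSO wells and 100% = thioflavine S control wells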
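Control set: DMSO versus 110 µM thioflavine S; Material: NS3 helicase fragment of HCV; Measured by: Cy5 fluorescence at 0 and 60 min, beacon hairpin quenching; Read-out basis: percent inhibition from t60/t0 fluorescence ratio; Times: reaction time 60 min, 25 °C; Repeats: single replicate; Compound dosing: single dose, 10.9 µM nominal final, DMSO 0.8% final.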
Lipid drop inh: confirmation of inhibitors of hepatic lipid droplet formation | AID 463183 | 65% of 870 active | inhibition, % at 5.2 µM | shares compounds with Hep lipid drop | AML12 mouse hepatocytes, BODIPY lipid droplet imaging; droplets induced with 100 µM oleic acid;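 active = inhibition of lipid droplet metric at least 50%, with more than 300 cells in each of four replicates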;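 note: plate controls were DMSO with oleic acid for no effect and 5 µM Triacsin-C for full effect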
AML12 cytotox: counter-screen for cytotoxicity in AML12 mouse hepatocytes | shares compounds with Hep lipid drop | DAPI nuclear morphology cytotoxicity imaging; stronger effect = higher value; cells fed 100 µM oleate overnight | z-score at 5 µM | 3% of 870 active | AID 463200; in the data active = z-score above about 6.3;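 note: compound exposure lasted overnight at 37 °C before fixation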
AML12 tox conf: AML12 hepatocyte cytotoxicity, confirmed; shares compounds with Hep lipid drop; AML12 mouse hepatocyte viability, ATP luminescence; cells loaded with 100 µM oleic acid; cytotoxicity, % at 50 µM; 530 tested, under 10 active;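 active = cytotoxicity above 50% in each of four replicates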;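 note: compound exposure lasted overnight at 37 °C before the ATP read; 0% = DMSO-treated cells and 100% = wells with no cells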
The depositor's hits bear a star; x = not tested or not shown. An excerpt weighted towards active compounds, which were near 1.3% of everything screened.

SMILES	Hep lipid drop	Tb MetRS inh	HCV core dimer	HCV NS3 hel inh	Lipid drop inh	AML12 cytotox	AML12 tox conf
CCCCOc1ccccc1C(=O)N(Cc1ccc(C)o1)C1CCS(=O)(=O)C1 (stereo not drawn)	64*	0	-2	-2	97*	0.93	10
O=C(NCc1ccccc1)c1ccc2nc(N3CCOCC3)sc2c1	9	0	-5	5	x	x	x
Cc1ccc(NC(=O)CCS(=O)(=O)c2cccc3nonc23)c(Br)c1	20	0	-13	6	x	x	x
CCCNS(=O)(=O)c1ccc(CCC(=O)Nc2cc(Cl)ccc2Oc2ccccc2)cc1	63*	-1	x	-7	93*	-0.022	38
O=C(COC(=O)c1ccc(F)c(S(=O)(=O)N2CCOCC2)c1)NCCc1ccccc1	x	-1	-1	x	x	x	x
COc1ccc(/C=C(\NC(=O)c2cccs2)C(=O)Nc2cccc3ccccc23)cc1OC	84*	-1	-6	22	102*	0.16	8
CC(=O)C1=C(C)NC(SCSc2ccccc2)=C(C#N)C1c1cccnc1 (stereo not drawn)	59*	x	9	-5	79*	0.91	-7
CO[C@@H]1CN(C)C(=O)c2ccc(NC(=O)C3CCCC3)cc2OC[C@@H](C)N(Cc2ccc(F)cc2)C[C@H]1C	x	-1	x	x	x	x	x
COc1ccc(-c2nc3c(Cl)cc(C(F)(F)F)cn3c2Cc2ccc(C)cc2)cc1OC	x	1	x	x	x	x	x
CCN(CC)CCNC(=O)c1nn(-c2ccc(C)cc2)c(=O)c2c1c1ccccc1n2C	6	-3	3	-22	x	x	x
COc1cc(OC)c(NC(=O)CCCNC(=O)Cn2cnc3sc(C)c(C)c3c2=O)cc1Cl	-8	1	-5	-9	x	x	x
CCOc1ccc(CCNC(=O)CCC(=O)N2CCOc3ccc(C)cc32)cc1OCC	80*	-1	-14	-17	112*	-1.1	16
CCOc1ccc(NC(=O)CN(C)C(=O)c2cc(S(=O)(=O)N3CCCCC3)ccc2C)cc1OCC	x	0	-1	x	x	x	x
Cc1nn(C)c(C)c1CCC(=O)NC1CC(C)(C)Cc2c1cnn2-c1ccccc1 (stereo not drawn)	-6	0	-3	-3	x	x	x
CC(=O)c1cccc2c1OC(C)C(=O)N2Cc1ccc(Cl)cc1 (stereo not drawn)	x	0	x	x	x	x	x
O=C(NCc1cccs1)c1ccc2sc(C3=C[C@@H](O)[C@@H](O)[C@@H](CO)O3)nc2c1	x	0	x	x	x	x	x
CN(C)c1ccc(N=Nc2ccccc2Br)cc1	67*	0	-10	5	113*	0.039	81*
Oc1ccc2ccccc2c1N=Nc1ccccn1	-20	-2	-16	5	x	x	x
Cc1cc(O)c(C)c(O)c1/C=N/NC(=O)c1cccnc1	59*	0	-12	-5	0	-1.1	x
COc1cccc(/C(C)=N/NC(=O)Cc2c(C)[nH][nH]c2=O)c1	63*	0	-3	11	26	0.32	x
O=C(COC(=O)c1cccc(S(=O)(=O)N2CCOCC2)c1)NC1CCCCC1	x	0	x	x	x	x	x
O=C(C[C@H]1CC[C@H](NC(=O)Nc2ccccc2F)[C@@H](CO)O1)NCc1ccc(-c2ccccc2)cc1	x	-1	x	x	x	x	x
COc1ncccc1C(=O)NC1CCCc2c1cnn2-c1ccc(C)c(C)c1 (stereo not drawn)	58*	0	7	-3	92*	-0.4	-1
CCNC(=S)N1CCc2cc(OC)c(OC)cc2C1COc1ccccc1OC (stereo not drawn)	62*	2	-2	-7	93*	-0.38	3
O=C(Nn1c(O)c(C=C2N=c3ccccc3=N2)sc1=S)c1ccccc1	-6	5	0	4	x	x	x
SMILES	Hep lipid drop	Tb MetRS inh	HCV core dimer	HCV NS3 hel inh	Lipid drop inh	AML12 cytotox	AML12 tox conf
COc1ccc(-c2cnc3c(NC=O)cc(-c4ccccc4OC)cn23)cc1OC	x	0	x	x	x	x	x
CCCCCCn1c(N2CCN(c3ccccc3)CC2)nc2c1c(=O)[nH]c(=O)n2C	58*	0	22	4	93*	-1.2	-11
COc1cccc(N=Nc2c(C)[nH]n(-c3ccccc3)c2=O)c1	51*	-1	2	-6	103*	-0.7	12
CC(C)COc1cccc(-c2cc(C(=O)N/N=C/c3ccncc3)c3ccccc3n2)c1	-20	0	x	-11	x	x	x
COc1ccc(NS(=O)(=O)c2cccc(C(=O)NNC(=O)c3ccccc3OC)c2)cc1	x	0	0	x	x	x	x
COc1ccc(C(C(=O)NC2CCCC2)N(CCC(C)C)C(=O)CCC(=O)Nc2cc(C)on2)cc1 (stereo not drawn)	62*	0	7	13	81*	-0.13	5
O=C(/C=C/c1ccccc1)Nc1cccc(C(=O)NCCCCc2ccccc2)c1	x	0	x	x	x	x	x
COc1ccc(C)cc1S(=O)(=O)N(CC(=O)Nc1cc([N+](=O)[O-])ccc1C)c1ccc(C)c(C)c1	51*	-1	12	-11	57	-0.35	14
O=C(CSc1nc2ccsc2c(=O)n1Cc1ccccc1)NCc1ccco1	24	-1	0	-1	x	x	x
CCn1cc([N+](=O)[O-])c(C(=O)N2N=C(c3ccc4ccccc4c3)CC2c2ccccc2O)n1 (stereo not drawn)	79*	-1	25	-9	88*	-1.6	11
C[C@H](CO)N1C[C@H](C)[C@@H](CN(C)C(=O)c2ccccc2)OCc2cnnn2CCCC1=O	x	-1	x	x	x	x	x
Cc1ccccc1-c1cnc(C(O)c2cccc(C)c2C)[nH]1 (stereo not drawn)	x	0	x	x	x	x	x
